Columns and labels:
[1] = system: Canis familiaris; assay: Effect on heart rate in conscious dogs dosed at 5 mg/kg, observed at 3-4 h; format: functional, Canis lupus familiaris
How it was run: (§1)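 Conscious dogs; aortic catheter for blood pressure and heart rate, with renal and lower aortic blood flow monitored. After a 30-min control period the compound was given orally and the variables were followed for a further 5 h, recorded every 2 min. Readings were averaged over the control period and each hourly postdose period; means ± SE.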

[2] = system: Canis familiaris; assay: Effect on renal blood flow in conscious dogs dosed at 5 mg/kg, observed at 2-3 h; format: functional, Canis lupus familiaris, Kidney; how it was run: as §1
[3] = system: Canis familiaris; assay: Effect on heart rate in conscious dogs dosed at 5 mg/kg, observed at 4-5 h; format: functional, Canis lupus familiaris; how it was run: as §1
[4] = system: Canis familiaris; assay: Effect on heart rate in conscious dogs dosed at 5 mg/kg, observed at 0-1 h; format: functional, Canis lupus familiaris; how it was run: as §1
[5] = system: Canis familiaris; assay: Effect on heart rate in conscious dogs dosed at 5 mg/kg, observed at 2-3 h; format: functional, Canis lupus familiaris; how it was run: as §1
[6] = system: Canis familiaris; assay: Effect on lower arterial blood pressure in conscious dogs dosed at 5 mg/kg, observed at 1-2 h; format: functional, Canis lupus familiaris; how it was run: as §1
[7] = system: Canis familiaris; assay: Effect on renal plasma flow in conscious dogs dosed at 0.1 mg/kg (post-treatment); format: functional, Canis lupus familiaris
How it was run: (§2)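 Trained conscious female mongrel dogs, postabsorptive, given 500 mL tap water orally 1-1.5 h beforehand. Effective renal plasma flow was taken as renal p-aminohippurate clearance: priming 8 mg/kg iv, then 0.3 (mg/kg)/min in isotonic NaCl. Two 30-min control clearance periods, a single iv dose (Na salt, aqueous), then four 30-min periods. Plasma sampled at midpoints; means ± SEM.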

[8] = system: Canis familiaris; assay: Effect on renal plasma flow in conscious dogs dosed at 0.2 mg/kg (post-treatment); format: functional, Canis lupus familiaris; how it was run: as §2
[9] = system: Canis familiaris; assay: Effect on renal blood flow in conscious dogs dosed at 5 mg/kg, observed at 3-4 h; format: functional, Canis lupus familiaris; how it was run: as §1
[10] = system: Canis familiaris; assay: Effect on lower aortic blood flow in conscious dogs dosed at 5 mg/kg, observed at 1-2 h; format: functional, Canis lupus familiaris, Aorta; how it was run: as §1
[11] = system: Canis familiaris; assay: Effect on renal blood flow in conscious dogs dosed at 5 mg/kg, observed at 4-5 h; format: functional, Canis lupus familiaris; how it was run: as §1
[12] = system: Canis familiaris; assay: Percent change in renal resistance in anesthetized dogs after infusion of compound at 10 nM/kg/min; format: functional, Canis lupus familiaris
How it was run: (§3)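 Vinbarbital-anesthetized dogs with an electromagnetic flow probe on the left renal artery and an aortic catheter for pressure. Saline was infused intrarenally for 30 min as pretreatment. Percent change was calculated from the maximum decrease in renal resistance versus pretreatment.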

[13] = system: Canis familiaris; assay: Effect on renal plasma flow in conscious dogs dosed at 0.05 mg/kg (post-treatment); format: functional, Canis lupus familiaris; how it was run: as §2
[14] = system: Canis familiaris; assay: Percent change in renal plasma flow in conscious dogs dosed at 0.2 mg/kg; format: functional, Canis lupus familiaris; how it was run: as §2
[15] = system: Canis familiaris; assay: Percent change in renal resistance in anesthetized dogs after infusion of compound at 50 nM/kg/min; format: functional, Canis lupus familiaris
[16] = system: Canis familiaris; assay: Percent change in renal plasma flow in conscious dogs dosed at 0.1 mg/kg; format: functional, Canis lupus familiaris; how it was run: as §2
[17] = system: Canis familiaris; assay: Effect on lower aortic blood flow in conscious dogs dosed at 5 mg/kg, observed at 0-1 h; format: functional, Canis lupus familiaris, Aorta; how it was run: as §1
[18] = system: Canis familiaris; assay: Effect on lower arterial blood pressure in conscious dogs dosed at 5 mg/kg, observed at 0-1 h; format: functional, Canis lupus familiaris; how it was run: as §1
[19] = system: Canis familiaris; assay: Effect on heart rate in conscious dogs dosed at 5 mg/kg, observed at 1-2 h; format: functional, Canis lupus familiaris; how it was run: as §1
[20] = system: Canis familiaris; assay: Effect on lower aortic blood flow in conscious dogs dosed at 5 mg/kg, observed at 2-3 h; format: functional, Canis lupus familiaris, Aorta; how it was run: as §1
[21] = system: Canis familiaris; assay: Effect on lower arterial blood pressure in conscious dogs dosed at 5 mg/kg, observed at 2-3 h; format: functional, Canis lupus familiaris; how it was run: as §1
[22] = system: Canis familiaris; assay: Effect on renal blood flow in conscious dogs dosed at 5 mg/kg, observed at 0-1 h; format: functional, Canis lupus familiaris; how it was run: as §1
[23] = system: Canis familiaris; assay: Effect on renal blood flow in conscious dogs dosed at 5 mg/kg, observed at 1-2 h; format: functional, Canis lupus familiaris, Kidney; how it was run: as §1
[24] = system: Canis familiaris; assay: Effect on lower arterial blood pressure in conscious dogs dosed at 5 mg/kg, observed at 4-5 h; format: functional, Canis lupus familiaris; how it was run: as §1
[25] = system: Canis familiaris; assay: Percent change in renal plasma flow in conscious dogs dosed at 0.05 mg/kg; format: functional, Canis lupus familiaris; how it was run: as §2
[26] = system: Canis familiaris; assay: Effect on renal plasma flow in conscious dogs dosed at 0.05 mg/kg (pretreatment); format: functional, Canis lupus familiaris; how it was run: as §2
[27] = system: Canis familiaris; assay: Percent change in renal resistance in anesthetized dogs after infusion of compound at 25 nM/kg/min; format: functional, Canis lupus familiaris
[28] = system: Canis familiaris; assay: Effect on renal plasma flow in conscious dogs dosed at 0.1 mg/kg (pretreatment); format: functional, Canis lupus familiaris; how it was run: as §2
[29] = system: Canis familiaris; assay: Effect on lower aortic blood flow in conscious dogs dosed at 5 mg/kg, observed at 3-4 h; format: functional, Canis lupus familiaris, Aorta; how it was run: as §1
[30] = system: Canis familiaris; assay: Effect on renal plasma flow in conscious dogs dosed at 0.2 mg/kg (pretreatment); format: functional, Canis lupus familiaris; how it was run: as §2
[31] = system: Canis familiaris; assay: Effect on lower arterial blood pressure in conscious dogs dosed at 5 mg/kg, observed at 3-4 h; format: functional, Canis lupus familiaris; how it was run: as §1
[32] = system: Canis familiaris; assay: Effect on lower aortic blood flow in conscious dogs dosed at 5 mg/kg, observed at 4-5 h; format: functional, Canis lupus familiaris, Aorta; how it was run: as §1
[33] = system: Canis familiaris; assay: Percent change in renal plasma flow in conscious dogs dosed at 0.4 mg/kg; format: functional, Canis lupus familiaris; how it was run: as §2
[34] = system: Canis familiaris; assay: Effect on renal plasma flow in conscious dogs dosed at 10 mg/kg (post-treatment); format: functional, Canis lupus familiaris; how it was run: as §2
[35] = system: Canis familiaris; assay: Effect on renal plasma flow in conscious dogs dosed at 0.4 mg/kg (post-treatment); format: functional, Canis lupus familiaris; how it was run: as §2
[36] = system: Canis familiaris; assay: Percent change in renal plasma flow in conscious dogs dosed at 10 mg/kg; format: functional, Canis lupus familiaris; how it was run: as §2
[37] = system: Canis familiaris; assay: Effect on renal plasma flow in conscious dogs dosed at 10 mg/kg (pretreatment); format: functional, Canis lupus familiaris; how it was run: as §2
[38] = system: Canis familiaris; assay: Effect on renal plasma flow in conscious dogs dosed at 0.4 mg/kg (pretreatment); format: functional, Canis lupus familiaris; how it was run: as §2
[39] = system: Canis familiaris; assay: Effect on renal plasma flow in conscious dogs dosed at 0.025 mg/kg (post-treatment); format: functional, Canis lupus familiaris; how it was run: as §2
[40] = system: Canis familiaris; assay: Percent change in renal plasma flow in conscious dogs dosed at 0.025 mg/kg; format: functional, Canis lupus familiaris; how it was run: as §2
[41] = system: Canis familiaris; assay: Effect on renal plasma flow in conscious dogs dosed at 0.025 mg/kg (pretreatment); format: functional, Canis lupus familiaris; how it was run: as §2
[42] = system: Canis familiaris; assay: Percent change in renal resistance in anesthetized dogs after infusion of compound at 60 nM/kg/min; format: functional, Canis lupus familiaris; details: in the assay text read “60 ng/kg/min” for “60 nM/kg/min”; how it was run: as §3
[43] = system: Canis familiaris; assay: Percent change in renal resistance in anesthetized dogs after infusion of compound at 110 nM/kg/min; format: functional, Canis lupus familiaris; how it was run: as §3
[44] = dose 1 mg/kg, in the assay text read “dosed at 1 mg/kg” for “dosed at 5 mg/kg”

SMILES | Mean HR [1] [beats min-1] | Mean HR [3] [beats min-1] | Mean HR [4] [beats min-1] | Mean HR [5] [beats min-1] | Mean blood pressure [6] [mmHg] | Activity [8] [mL/min] | Mean RBF [9] [mL/min] | Mean LAF [10] [mL/min] | Mean RBF [11] [mL/min] | Mean LAF [17] [mL/min] | Mean blood pressure [18] [mmHg] | Mean HR [19] [beats min-1] | Mean LAF [20] [mL/min] | Mean blood pressure [21] [mmHg] | Mean RBF [22] [mL/min] | Mean RBF [23] [mL/min] | Mean blood pressure [24] [mmHg] | Mean LAF [29] [mL/min] | Mean blood pressure [31] [mmHg] | Mean LAF [32] [mL/min] | further results
O=C(O)c1ccc(CCCC2SCC(=O)N2CCC2(O)CCCCC2)cc1 (stereo not drawn) | 131 | 136 | 122 | 144 | 89 | 322 | 233 | 597 | 242 | 486 | 105 | 169 | 521 | 97 | 179 | 211 | 98 | 492 | 101 | 477 | Mean RBF [2, 44]: 226 mL/min; Activity [7]: 216 mL/min; Change [12]: -13%; Activity [13]: 240 mL/min; Change [14]: 137%; Change [15]: -28%; Change [16]: 52%; Change [25]: 62%; Activity [26]: 148 mL/min; Change [27]: -24%; Activity [28]: 142 mL/min; Activity [30]: 136 mL/min
O=C(O)c1ccc(CCC[C@@H]2SCC(=O)N2CCC2(O)CCCCC2)cc1 |  |  |  |  |  | 146 |  |  |  |  |  |  |  |  |  |  |  |  |  |  | Change [33]: 8%; Activity [34]: 151 mL/min; Activity [35]: 147 mL/min; Change [14]: 6%; Change [36]: 9%; Activity [37]: 139 mL/min; Activity [30]: 138 mL/min; Activity [38]: 136 mL/min
CCCCCC(O)CCN1C(=O)CSC1CCCc1ccc(C(=O)O)cc1 (stereo not drawn) | 92 | 84 | 103 | 107 | 108 |  | 183 | 560 | 159 | 546 | 118 | 118 | 625 | 116 | 201 | 241 | 116 | 521 | 116 | 510 | Mean RBF ([2]; dose 5 mg/kg): 209 mL/min
CCCCCC(O)CCN1C(=O)CSC1CCCCCCC(=O)O (stereo not drawn) | 82 | 76 | 126 | 85 | 146 |  | 116 | 424 | 111 | 420 | 123 | 79 | 432 | 140 | 181 | 110 | 132 | 427 | 133 | 386 | Mean RBF ([2]; dose 5 mg/kg): 110 mL/min
O=C(O)c1ccc(CCC[C@H]2SCC(=O)N2CCC2(O)CCCCC2)cc1 |  |  |  |  |  | 292 |  |  |  |  |  |  |  |  |  |  |  |  |  |  | Activity [39]: 239 mL/min; Change [40]: 54%; Activity [13]: 289 mL/min; Change [14]: 104%; Activity [41]: 155 mL/min; Change [25]: 62%; Activity [26]: 178 mL/min; Activity [30]: 143 mL/min
O=C(O)CCCCCCC1SCC(=O)N1CCC1(O)CCCCC1 (stereo not drawn) | 94 | 88 | 180 | 113 | 74 |  | 176 | 742 | 160 | 772 | 59 | 185 | 530 | 92 | 97 | 150 | 104 | 510 | 100 | 388 | Mean RBF [2, 44]: 199 mL/min
CCCCC[C@H](O)/C=C/[C@H]1[C@H](O)CC(=O)[C@@H]1C/C=C\CCCC(=O)O [DINOPROSTONE] |  |  |  |  |  |  |  |  |  |  |  |  |  |  |  |  |  |  |  |  | Change [42]: -29%; Change [12]: -13%; Change [43]: -35%

Reference: ChEMBL document CHEMBL1122341, “Prostaglandin isosteres. 2. Chain-modified thiazolidinone prostaglandin analogues as renal vasodilators” (1983)
